Broadly, the IC50 is the midpoint of a concentration-inhibition curve. A lower IC50 goes with greater potency in that assay. The term ED50 denotes the dose that gives a 50% effect, or the effect in half of the subjects.

Eleven molecules from ChEMBL document CHEMBL1123688, “Synthesis of 7,12-dihydropyrido[3,4-b:5,4-b']diindoles. A novel class of rigid, planar benzodiazepine receptor ligands” (J Med Chem, 1987) can be followed below.

Active and inactive are the calls of the source. No cut-off for these calls is given here.

The target in test [1] is GABA-A receptor; anion channel. Put plainly: Inhibition of [3H]-diazepam binding to GABA-A benzodiazepine receptor of rat cerebral cortical membranes. Format: cell membranes, Membrane.
Test [2] deals with Mus musculus. Put plainly: Antagonism of Diazepam (2.5 mg/kg) anticonvulsant effect in mice treated with (pentylenetetrazole) PTZ (80 mg/kg). The format is functional. In short, it runs like this:
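Adult male NIH-colony mice (20-25 g), groups of 10, got graded ip doses of test agent or vehicle (0.1 mL). Diazepam 2.5 mg/kg ip followed 15 min later, then PTZ 80 mg/kg 15 min after that. Score: tonic-clonic convulsions. ED50 = dose that blocks diazepam's anticonvulsant effect in 50% of mice.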

The test system of test [3] is Mus musculus. Put plainly: Convulsant effect in mice treated with subconvulsant (pentylenetetrazole) PTZ (40 mg/kg), ineffective at 30 mg/kg. Format: functional, organism-based. Also noted: dose 30 mg/kg.
The species named for test [4] is Mus musculus. Put plainly: In vitro ability to induce convulsions in mice.
In test [5] the test system is Mus musculus. As to the kind of experiment: Protection of mice against maximal electroshock (MES)-induced convulsions after administration of 38 mg/kg. Format: functional.
Test [6] relates to Mus musculus. Put plainly: Convulsant effect in mice treated with subconvulsant (pentylenetetrazole) PTZ (40 mg/kg). The format is functional.

The molecule `Clc1cccc2[nH]c3c4c5ccccc5nc-4c[nH]c3c12` returned an IC50 in test [1] of 715 nM.
In test [1], `Clc1ccc2[nH]c3c4c5ccccc5nc-4c[nH]c3c2c1` yielded an IC50 of 2150 nM.
The molecule `Clc1ccc2c(c1)[nH]c1c2ncc2[nH]c3ccccc3c21` had an ED50 in the test on Mus musculus [2] of 2.5 mg/kg. The IC50 in test [1] is 10 nM. The ED50 result in the test on Mus musculus [3] was “inactive”.
For `Fc1ccc2c(c1)[nH]c1c3c4ccccc4nc-3c[nH]c12`, the IC50 in test [1] stood at 7 nM.
Turning to `Fc1cccc2c1[nH]c1c3c4ccccc4nc-3c[nH]c12`, the IC50 in test [1] stood at 12 nM.
The molecule `CN1C(=O)CN=C(c2ccccc2)c2cc(Cl)ccc21` [DIAZEPAM] showed an ED50 in the test listed under Mus musculus [4] of 3.4 mg/kg. For the same molecule, the Survivors in the test with Mus musculus [5] was determined as 100%.
As for `c1ccc2c(c1)[nH]c1c2ncc2[nH]c3ccccc3c21`, the median effective dose (ED50) is 21.3 mg/kg in the test with Mus musculus [2] and 15.1 mg/kg in the test with Mus musculus [6]. Besides, the IC50 in test [1] is 4 nM.
`Clc1cccc2c1[nH]c1c3c4ccccc4nc-3c[nH]c12` yielded an IC50 in test [1] of 80 nM.
The molecule `Fc1ccc2[nH]c3c4c5ccccc5nc-4c[nH]c3c2c1` displayed an ED50 in the test with Mus musculus [2] of 24 mg/kg. In test [1], the IC50 came to 16 nM. In addition, in the test with Mus musculus [3], the ED50 entry is “inactive”.
As for `COc1ccc2c(c1)[nH]c1c2ncc2[nH]c3ccccc3c21`, the 50% effective dose (ED50) in the test on Mus musculus [2] was determined as 3.9 mg/kg; in the test on Mus musculus [6], 7 mg/kg. In test [1], this molecule returned a concentration for half-maximal inhibition (IC50) of 8 nM.
`COc1ccc2[nH]c3c4c5ccccc5nc-4c[nH]c3c2c1` yielded a 50% inhibitory concentration (IC50) in test [1] of 890 nM.
